Data taken from ChEMBL document CHEMBL3351569, “Synthesis and antiproliferative activity of some new thieno[2,3-d]pyrimidin-4(3H)-ones containing 1,2,4-triazole and 1,3,4-thiadiazole moiety” (Eur J Med Chem, 2014).

Legend:
HeLa [1] = experiment: Cytotoxicity against human HeLa cells assessed as reduction in cell viability after 24 hrs by MTS assay; type: functional, cell-based
Procedure, shortened: (§1)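 Compounds were dissolved in DMSO at 4 mg/ml (stock) and diluted 1:10, 1:100, 1:1000 and 1:10 000. Cells were incubated 24 h with compound, with untreated cells in unmodified medium as the control. MTS reagent was then added for 2 h at 37°C under 5% CO2/95% air, and absorbance was read at 490 nm. Viability is expressed as % of untreated control (100%) at each concentration, and IC50/EC50 were calculated from it.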

HepG2 [2] = experiment: Cytotoxicity against human HepG2 cells assessed as reduction in cell viability after 24 hrs by MTS assay; type: functional, cell-based; details: HepG2, 24 h; procedure, shortened: as §1
HT-29 [3] = experiment: Antiproliferative activity against human HT-29 cells by CellTiter-96 non-radioactive assay; type: functional, cell-based; procedure, shortened: as §1
MDA-MB-231 [4] = experiment: Antiproliferative activity against human MDA-MB-231 cells by CellTiter-96 non-radioactive assay; type: functional, cell-based; procedure, shortened: as §1
[5] = Antiproliferative activity against human LEP-3 cells by CellTiter-96 non-radioactive assay; type: cell-based; procedure, shortened: as §1
HeLa [6] = experiment: Antiproliferative activity against human HeLa cells by CellTiter-96 non-radioactive assay; type: functional, cell-based; procedure, shortened: as §1
HT-29 [7] = experiment: Cytotoxicity against human HT-29 cells assessed as reduction in cell viability after 24 hrs by MTS assay; type: functional, cell-based; details: HT-29, 24 h; procedure, shortened: as §1
MDA-MB-231 [8] = experiment: Cytotoxicity against human MDA-MB-231 cells assessed as reduction in cell viability after 24 hrs by MTS assay; type: functional, cell-based; details: MDA-MB-231, 24 h; procedure, shortened: as §1
[9] = Cytotoxicity against human LEP-3 cells assessed as reduction in cell viability after 24 hrs by MTS assay; type: cell-based; details: LEP-3, 24 h; procedure, shortened: as §1
HepG2 [10] = experiment: Antiproliferative activity against human HepG2 cells by CellTiter-96 non-radioactive assay; type: functional, cell-based; procedure, shortened: as §1

| EC50 (HT-29 [3]) [µM] | EC50 (MDA-MB-231 [4]) [µM] | EC50 (HeLa [6]) [µM] | EC50 (HepG2 [10]) [µM] | Structure (SMILES) | IC50 (HeLa [1]) [µM] | IC50 (HepG2 [2]) [µM] | EC50 [5] [µM] | IC50 (HT-29 [7]) [µM] | IC50 (MDA-MB-231 [8]) [µM] | IC50 [9] [µM] |
| --- | --- | --- | --- | --- | --- | --- | --- | --- | --- | --- |
| 1.8 | 1.2 |  |  | O=c1[nH]c(Cc2nnc(S)n2-c2ccccc2)nc2sc3c(c12)CCCC3 | 0.00095 | 1800 | 0.46 |  |  |  |
| 0.86 | 0.3 | 0.12 |  | Cc1c(C(=O)O)sc2nc(Cc3nnc(S)n3-c3ccccc3)[nH]c(=O)c12 |  | 0.29 | 1.21 |  |  |  |
|  |  |  |  | CCNc1nnc(Cc2nc3sc4c(c3c(=O)[nH]2)CCCC4)s1 | 3.8 | 0.21 |  | 0.097 | 1.26 | 0.44 |
| 0.42 |  |  | 1.26 | CCNc1nnc(Cc2nc3sc(C(=O)OCC)c(C)c3c(=O)[nH]2)s1 | 3.31 |  | 0.31 |  | 0.0012 |  |
|  |  |  |  | O=c1[nH]c(Cc2nnc(Nc3ccccc3)s2)nc2sc3c(c12)CCCC3 | 1.85 | 1.23 |  | 0.13 | 0.0374 | 3.17 |
| 1.5 | 0.0018 |  |  | CCOC(=O)c1sc2nc(Cc3nnc(Nc4ccccc4)s3)[nH]c(=O)c2c1C | 2.3 | 0.88 | 0.26 |  |  |  |
| 2.12 | 1.54 | 2.52 | 2.18 | NNC(=O)Cc1nc2sc3c(c2c(=O)[nH]1)CCCC3 |  |  | 2.21 |  |  |  |
| 0.04 | 1.8 | 0.032 | 1.02 | CCNC(=S)NNC(=O)Cc1nc2sc3c(c2c(=O)[nH]1)CCCC3 |  |  | 0.12 |  |  |  |
| 0.089 |  |  | 0.19 | CCNC(=S)NNC(=O)Cc1nc2sc(C(=O)OCC)c(C)c2c(=O)[nH]1 | 1.7 |  | 0.025 |  | 0.0391 |  |
|  |  |  |  | CCOC(=O)c1sc2nc(CC(=O)NNC(=S)Nc3ccccc3)[nH]c(=O)c2c1C | 9.3 | 1.47 |  | 0.00156 | 1.21 | 1500 |
| 2.43 | 0.13 |  | 2.08 | CCn1c(S)nnc1Cc1nc2sc3c(c2c(=O)[nH]1)CCCC3 | 1.69 |  | 1.14 |  |  |  |
| 0.91 | 1.16 | 2.34 | 1.4 | CCn1c(S)nnc1Cc1nc2sc(C(=O)O)c(C)c2c(=O)[nH]1 |  |  | 1.4 |  |  |  |
